“And” between values parts separate entries of the source, which are not always exact repeats. Equal entries are not always repeated.
Tests used:
Mus musculus [1] = experiment: Percentage change in plasma glucose after 4 days of treatment in db/db mouse at 20 mg/kg (po) in a postprandial assay; type: functional
How it was run: (§1)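 Male db/db (C57BL/KsJ) mice; postprandial assay after 4 days of oral dosing. Result is % change in plasma glucose relative to the vehicle-treated group. Values are mean ± SE with 4–6 mice per group; p < 0.05 flagged.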

Mus musculus [2] = experiment: Percentage change in plasma glucose after 4 days of treatment in db/db mouse at 5 mg/kg (po) in a postprandial assay; type: functional; how it was run: as §1
Mus musculus [3] = experiment: Percentage change in plasma glucose after 4 days of treatment in db/db mouse at 100 mg/kg (po) in a postprandial assay; type: functional; how it was run: as §1
Mus musculus [4] = experiment: Percentage change in plasma glucose after 4 days of treatment in db/db mouse at 1 mg/kg (po) in a postprandial assay; type: functional; how it was run: as §1
Mus musculus [5] = experiment: Percentage change in plasma glucose after 4 days of treatment in db/db mouse at 1 mg/kg (po) in a postprandial assay
Mus musculus [6] = experiment: Percentage change in plasma glucose after 4 days of treatment in db/db mouse at 5 mg/kg (po) in a postprandial assay
Rattus norvegicus [7] = experiment: Plasma glucose levels of nondiabetic rats after 4 hour of drug administration (25 mg/Kg, po); type: functional
How it was run: (§2)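 Single oral dose to male Sprague-Dawley nondiabetic rats. Tail-tip blood sampled before dosing and at 1, 2 and 4 h after dosing for plasma glucose. Mean ± SE, n = 5 per group; compared with the respective vehicle group.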

Rattus norvegicus [8] = experiment: Change in plasma glucose levels of streptozocin-diabetic rats wtih type I diabetes at dose of 5 mg/kg, po; type: functional
How it was run: (§3)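 Male Sprague-Dawley rats made diabetic with streptozocin (100 mg/kg, ip). Drug or vehicle given orally once daily for 3 weeks. Tail-tip blood taken 90 min after the last dose and assayed for plasma glucose. Mean ± SE, n = 9-12 per group.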

Rattus norvegicus [9] = experiment: Amount of food consumed by the rat at a dose of 5 mg/kg; type: functional
How it was run: (§4)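 Male Sprague-Dawley rats (nondiabetic), dosed daily by mouth for 11 days. Urine collected over 24 h and assayed for glucose; urine volume, water intake and food intake also measured. Values are mean ± SE, n = 6 per group.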

Rattus norvegicus [10] = experiment: Amount of food consumed by the rat at a dose of 25 mg/kg; type: functional; how it was run: as §4
Rattus norvegicus [11] = experiment: Volume of water consumed by the rat at a dose of 10 mg/kg; type: functional; how it was run: as §4
Rattus norvegicus [12] = experiment: Change in plasma glucose levels of streptozocin-diabetic rats wtih type I diabetes at dose of 25 mg/kg, po; type: functional; how it was run: as §3
Rattus norvegicus [13] = experiment: Volume of urine collected after treatment in nondiabetic rats at the dose of 10 mg/kg; type: functional; how it was run: as §4
Rattus norvegicus [14] = experiment: Volume of water consumed by the rat at a dose of 5 mg/kg; type: functional; how it was run: as §4
Rattus norvegicus [15] = experiment: Volume of urine collected after treatment in nondiabetic rats at the dose of 25 mg/kg; type: functional; how it was run: as §4
Rattus norvegicus [16] = experiment: Volume of water consumed by the rat at a dose of 25 mg/kg; type: functional; how it was run: as §4
Mus musculus [17] = experiment: Plasma glucose after treatment in obese ob/ob mice at 5 mg/kg (po); type: functional
How it was run: (§5)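 Female obese ob/ob (C57BL/6J) mice, 3-5 months old, fed ad libitum. Oral gavage once daily for 10 days, vehicle 0.2 mL 2% Tween 80/saline (w/v). Decapitated 4 h after the last dose; blood assayed for glucose. Mean ± SEM; p < 0.05 versus vehicle.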

Rattus norvegicus [18] = experiment: Plasma glucose levels of nondiabetic rats after 1 hour of drug administration (25 mg/Kg, po); type: functional; how it was run: as §2
Rattus norvegicus [19] = experiment: Volume of urine collected after treatment in nondiabetic rats at the dose of 5 mg/kg; type: functional; how it was run: as §4
Rattus norvegicus [20] = experiment: Plasma glucose levels of nondiabetic rats after 2 hour of drug administration (25 mg/Kg, po); type: functional; how it was run: as §2
Mus musculus [21] = experiment: Plasma glucose after treatment in obese ob/ob mice at 20 mg/kg (po); type: functional; how it was run: as §5
Rattus norvegicus [22] = experiment: Change in urinary glucose excretion of nondiabetic rats at the dose of 25 mg/kg; type: functional, Urine
Rattus norvegicus [23] = experiment: Plasma glucose levels of nondiabetic rats after 0 hour of drug administration (25 mg/Kg, po); type: functional; how it was run: as §2
Rattus norvegicus [24] = experiment: Amount of food consumed by the rat at a dose of 10 mg/kg; type: functional; how it was run: as §4
Mus musculus [25] = experiment: Plasma glucose after treatment in obese ob/ob mice at 50 mg/kg (po); type: functional; how it was run: as §5
Mus musculus [26] = experiment: Plasma glucose after treatment in obese ob/ob mice at 200 mg/kg (po); type: functional; how it was run: as §5
[27] = dose 5 mg/kg, in the assay text read “5 mg/kg” for “100 mg/kg”

O=S1NC(Cc2ccc3ccccc3c2)=NO1 (centres undefined)
Change (Mus musculus [1]): -37% | Change (Mus musculus [2]): <-15%

Cc1ccc2ccc(CC3=NOS(=O)N3)cc2c1Br (centres undefined)
Change (Mus musculus [2]): -21%

Cc1ccc2ccc(CC3=NOS(=O)N3)cc2c1 (centres undefined)
Change (Mus musculus [1]): -36%

O=S1NC(Cc2ccc3ccccc3c2Br)=NO1 (centres undefined)
Change (Mus musculus [3]; dose 100 mg/kg): -40% and -21%

C=Cc1cccc2cc(CC3=NOS(=O)N3)ccc12 (centres undefined)
Change (Mus musculus [2]): -17%

CC(CC1=NOS(=O)N1)c1ccc2ccccc2c1 (centres undefined)
Change (Mus musculus [1]): -27%

CC(C1=NOS(=O)N1)c1ccc2ccccc2c1 (centres undefined)
Change (Mus musculus [1]): -49%

CSc1cccc2cc(CC3=NOS(=O)N3)ccc12 (centres undefined)
Change (Mus musculus [2]): <-15%

COc1ccc2cc(CC3=NOS(=O)N3)ccc2c1 (centres undefined)
Change (Mus musculus [1]): <-15%

O=S1NC(Cc2ccc3cccc(Cl)c3c2)=NO1 (centres undefined)
Change (Mus musculus [3]; [27]): -55% | Change (Mus musculus [4]): <-15%

O=S1NC(Cc2cc3ccccc3cc2Br)=NO1 (centres undefined)
Change (Mus musculus [4]): <-15% | Change (Mus musculus [2]): -28%

O=S1NC(Cc2ccc3cc(F)ccc3c2Br)=NO1 (centres undefined)
Change (Mus musculus [2]): -16%

Cc1cccc2cc(CC3=NOS(=O)N3)ccc12 (centres undefined)
Change (Mus musculus [3]; [27]): -37% | Change (Mus musculus [4]): <-15%

Cc1cc2ccccc2cc1CC1=NOS(=O)N1 (centres undefined)
Change (Mus musculus [3]; dose 100 mg/kg): -36% and -20%

O=S1NC(Cc2ccc3c(C(F)(F)F)cccc3c2)=NO1 (centres undefined)
Change (Mus musculus [3]; [27]): -30% | Change (Mus musculus [4]): <-15%

O=S1NC(Cc2ccc3cccc(Br)c3c2)=NO1 (centres undefined)
Change (Mus musculus [3]; dose 100 mg/kg): -59% and -48%

COc1ccc(Br)c2cc(CC3=NOS(=O)N3)ccc12 (centres undefined)
Change (Mus musculus [4]): <-15%

COc1ccc2ccc(CC3=NOS(=O)N3)cc2c1 (centres undefined)
Change (Mus musculus [2]): -19%

CSc1ccc(Br)c2ccc(CC3=NOS(=O)N3)cc12 (centres undefined)
Change (Mus musculus [4]): <-15% | Change (Mus musculus [2]): -19%

O=S1NC(/C=C/c2ccc3ccccc3c2)=NO1 (centres undefined)
Change (Mus musculus [1]): <-15%

O=S1NC(CCc2ccc3ccccc3c2)=NO1 (centres undefined)
Change (Mus musculus [1]): -38%

O=S1NC(Cc2ccc3ccc(Cl)cc3c2)=NO1 (centres undefined)
Change (Mus musculus [2]): <-15%

O=S1NC(CCCc2ccc3ccccc3c2)=NO1 (centres undefined)
Change (Mus musculus [1]): <-15%

O=S1NC(Cc2ccc3ccccc3c2Cl)=NO1 (centres undefined)
Change (Mus musculus [3]; [27]): -27% | Change (Mus musculus [4]): <-15%

Cc1c(CC2=NOS(=O)N2)ccc2ccccc12 (centres undefined)
Change (Mus musculus [3]; dose 100 mg/kg): -36% and -20%

N#Cc1cccc2ccc(CC3=NOS(=O)N3)cc12 (centres undefined)
Change (Mus musculus [4]): <-15% | Change (Mus musculus [2]): <-15%

C#Cc1cccc2cc(CC3=NOS(=O)N3)ccc12 (centres undefined)
Change (Mus musculus [3]; [27]): -45% | Change (Mus musculus [4]): -19%

CCc1cccc2cc(CC3=NOS(=O)N3)ccc12 (centres undefined)
Change (Mus musculus [3]; [27]): -23% | Change (Mus musculus [4]): <-15%

Cc1cc2ccccc2c(C)c1CC1=NOS(=O)N1 (centres undefined)
Change (Mus musculus [4]): <-15% | Change (Mus musculus [2]): -45%

COc1cccc2cc(CC3=NOS(=O)N3)ccc12 (centres undefined)
Change (Mus musculus [5]): <-15% | Change (Mus musculus [6]): <-15%

O=S1NC(Cc2cc(Br)c3ccccc3c2)=NO1 (centres undefined)
Change (Mus musculus [4]): <-15% | Change (Mus musculus [2]): -21%

O=S1NC(Cc2ccc3c(Br)cccc3c2)=NO1 (centres undefined)
Change (Mus musculus [3]; dose 100 mg/kg): -47% and -35%

O=S1NC(Cc2cc3ccccc3cc2Cl)=NO1 (centres undefined)
Change (Mus musculus [3]; [27]): -44% | Change (Mus musculus [4]): <-15%

CCc1c(CC2=NOS(=O)N2)ccc2ccccc12 (centres undefined)
Change (Mus musculus [3]; dose 5 mg/kg, in the assay text read “at 5 mg/kg” for “at 100 mg/kg”): -24% | Change (Mus musculus [4]): <-15%

O=S1NC(Cc2ccc3c(Cl)cccc3c2)=NO1 (centres undefined)
Glucose level (Rattus norvegicus [7]): 118 mg/dL | Glucose level (Rattus norvegicus [8]): 329 mg/dL | Consumption (Rattus norvegicus [9]): 25 g/day | Consumption (Rattus norvegicus [10]): 25 g/day | Consumption (Rattus norvegicus [11]): 45 mL/day | Glucose level (Rattus norvegicus [12]): 255 mg/dL | Change (Mus musculus [3]; dose 100 mg/kg): -44% and -21% | urine volume (Rattus norvegicus [13]): 23 mL/day | Consumption (Rattus norvegicus [14]): 49 mL/day | urine volume (Rattus norvegicus [15]): 37 mL/day | Consumption (Rattus norvegicus [16]): 59 mL/day | Glucose level (Mus musculus [17]): 223 mg/dL | Glucose level (Rattus norvegicus [18]): 120 mg/dL | urine volume (Rattus norvegicus [19]): 29 mL/day | Glucose level (Rattus norvegicus [20]): 122 mg/dL | Glucose level (Mus musculus [21]): 199 mg/dL | Glucose level (Rattus norvegicus [22]): 5.7 g dl-1 and 2.1 g day-1 | Glucose level (Rattus norvegicus [23]): 111 mg/dL | Consumption (Rattus norvegicus [24]): 25 g/day

O=S1NC(COc2ccc3ccccc3c2)=NO1 (centres undefined)
Change (Mus musculus [1]): <-15%

COc1cc2ccccc2cc1CC1=NOS(=O)N1 (centres undefined)
Change (Mus musculus [5]): -16%

COc1c(CC2=NOS(=O)N2)ccc2ccccc12 (centres undefined)
Change (Mus musculus [4]): <-15% | Change (Mus musculus [2]): -43%

O=S1NC(CCCCc2ccc3ccccc3c2)=NO1 (centres undefined)
Change (Mus musculus [3]; dose 100 mg/kg): -28%

COC(CC1=NOS(=O)N1)c1ccc2ccccc2c1 (centres undefined)
Change (Mus musculus [1]): <-15%

O=S1NC(Cc2ccc3cc(F)ccc3c2Cl)=NO1 (centres undefined)
Change (Mus musculus [6]): <-15%

O=S1NC(Cc2ccc3cc(Br)ccc3c2)=NO1 (centres undefined)
Change (Mus musculus [4]): <-15% | Change (Mus musculus [2]): -25%

O=S1NC(CSc2ccc3ccccc3c2)=NO1 (centres undefined)
Change (Mus musculus [1]): -40%

O=S1NC(Cc2cc3ccccc3cc2C(F)(F)F)=NO1 (centres undefined)
Change (Mus musculus [3]; [27]): -30% | Change (Mus musculus [4]): <-15%

O=S1NC(Cc2ccc3ccc(Br)cc3c2)=NO1 (centres undefined)
Change (Mus musculus [2]): <-15%

O=S1NC(c2ccc3ccccc3c2)=NO1 (centres undefined)
Change (Mus musculus [1]): <-15%

Cc1cc2ccccc2c(Br)c1CC1=NOS(=O)N1 (centres undefined)
Change (Mus musculus [4]): <-15% | Change (Mus musculus [2]): -34%

O=S1NC(C(Cc2ccccc2)c2ccc3ccccc3c2)=NO1 (centres undefined)
Change (Mus musculus [1]): <-15%

COc1c(CC2=NOS(=O)N2)cc(Cl)c2ccccc12 (centres undefined)
Change (Mus musculus [4]): -17% | Change (Mus musculus [2]): -31%

CC(C)(C1=NOS(=O)N1)c1ccc2ccccc2c1 (centres undefined)
Change (Mus musculus [1]): <-15%

O=S1NC(Cc2ccc3ccccc3c2F)=NO1 (centres undefined)
Change (Mus musculus [3]; [27]): -39% | Change (Mus musculus [4]): <-15%

CC1(COc2ccc(CC3SC(=O)NC3=O)cc2)CCCCC1 (centres undefined) [CIGLITAZONE]
Glucose level (Mus musculus [21]): 189 mg/dL

COc1ccc(Cl)cc1C(=O)NCCc1ccc(S(=O)(=O)NC(=O)NC2CCCCC2)cc1 [GLYBURIDE]
Glucose level (Rattus norvegicus [7]): 55 mg/dL | Glucose level (Mus musculus [17]): 297 mg/dL | Glucose level (Rattus norvegicus [18]): 71 mg/dL | Glucose level (Rattus norvegicus [20]): 51 mg/dL | Glucose level (Mus musculus [21]): 311 mg/dL | Glucose level (Rattus norvegicus [23]): 110 mg/dL

CN(C)C(=N)NC(=N)N [METFORMIN]
Glucose level (Mus musculus [25]): 253 mg/dL | Glucose level (Mus musculus [26]): 208 mg/dL
